Values after ≈ are worked out from the molar mass of the structure shown.
How the values were obtained:
Format in all cases: functional
[1] = test system: Staphylococcus aureus; assay: Antibacterial activity against multidrug-resistant Staphylococcus aureus isolate 231 by broth microdilution assay
Summary of the method: (§1)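 Broth microdilution MIC per CLSI guidelines against clinical MRSA isolates, for β-lactams and test compound alone and in combination. Compounds were dissolved in DMSO. Growth was read by eye, in duplicate. FIC index = FIC(compound) + FIC(drug); synergy defined as FIC index ≤0.5.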

[2] = test system: Staphylococcus aureus; assay: Antibacterial activity against multidrug-resistant Staphylococcus aureus isolate 3332 by broth microdilution assay; summary of the method: as §1
[3] = test system: Staphylococcus aureus; assay: Antibacterial activity against multidrug-resistant Staphylococcus aureus isolate 3411 by broth microdilution assay; summary of the method: as §1
[4] = test system: Staphylococcus aureus; assay: Antibacterial activity against multidrug-resistant Staphylococcus aureus isolate 757 by broth microdilution assay; summary of the method: as §1
[5] = test system: Staphylococcus aureus; assay: Antibacterial activity against multidrug-resistant Staphylococcus aureus isolate 1749 by broth microdilution assay; summary of the method: as §1
[6] = test system: Staphylococcus aureus; assay: Antibacterial activity against multidrug-resistant Staphylococcus aureus isolate 1449 by broth microdilution assay; summary of the method: as §1
[7] = test system: Staphylococcus aureus; assay: Synergistic antibacterial activity against multidrug-resistant Staphylococcus aureus isolate 1136 in presence of amoxicillin by broth microdilution assay; summary of the method: as §1
[8] = test system: Staphylococcus aureus; assay: Synergistic antibacterial activity against multidrug-resistant Staphylococcus aureus isolate 200 in presence of amoxicillin by broth microdilution assay
Summary of the method: (§2)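 Clinical MRSA isolate panel; compound and β-lactam tested alone and in combination by CLSI broth microdilution, compounds dissolved in DMSO, growth inhibition scored by eye, run in duplicate. FIC index = FIC(compound) + FIC(drug), each the MIC in combination divided by the MIC alone; an index ≤ 0.5 was called synergy.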

[9] = test system: Staphylococcus aureus; assay: Synergistic antibacterial activity against multidrug-resistant Staphylococcus aureus isolate 417 in presence of methicillin by broth microdilution assay
[10] = test system: Staphylococcus aureus; assay: Synergistic antibacterial activity against multidrug-resistant Staphylococcus aureus isolate 2901 in presence of methicillin by broth microdilution assay
Summary of the method: (§3)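 CLSI broth microdilution on clinical MRSA isolates. MICs were measured for the β-lactam alone, the test agent alone and the two combined. Compounds were dissolved in DMSO, and growth inhibition was scored by eye. FIC index is the sum, over both agents, of MIC in combination divided by MIC alone. An FIC index ≤0.5 was taken as synergy.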

[11] = test system: Staphylococcus aureus; assay: Synergistic antibacterial activity against multidrug-resistant Staphylococcus aureus isolate 3267 in presence of methicillin by broth microdilution assay; summary of the method: as §3
[12] = test system: Staphylococcus aureus; assay: Synergistic antibacterial activity against multidrug-resistant Staphylococcus aureus isolate 1749 in presence of methicillin by broth microdilution assay; summary of the method: as §2
[13] = test system: Staphylococcus aureus; assay: Synergistic antibacterial activity against multidrug-resistant Staphylococcus aureus isolate 254 in presence of cloxacillin by broth microdilution assay; summary of the method: as §3
[14] = test system: Staphylococcus aureus; assay: Synergistic antibacterial activity against multidrug-resistant Staphylococcus aureus isolate 3411 in presence of cloxacillin by broth microdilution assay
[15] = test system: Staphylococcus aureus; assay: Synergistic antibacterial activity against multidrug-resistant Staphylococcus aureus isolate 2224 in presence of cloxacillin by broth microdilution assay; summary of the method: as §2
[16] = test system: Staphylococcus aureus; assay: Synergistic antibacterial activity against multidrug-resistant Staphylococcus aureus isolate 200 in presence of cloxacillin by broth microdilution assay; summary of the method: as §2
[17] = test system: Staphylococcus aureus; assay: Synergistic antibacterial activity against multidrug-resistant Staphylococcus aureus isolate 1136 in presence of cefuroxime by broth microdilution assay; summary of the method: as §2
[18] = test system: Staphylococcus aureus; assay: Synergistic antibacterial activity against multidrug-resistant Staphylococcus aureus isolate 2919 in presence of cefuroxime by broth microdilution assay; summary of the method: as §3
[19] = test system: Staphylococcus aureus; assay: Synergistic antibacterial activity against multidrug-resistant Staphylococcus aureus isolate 358 in presence of cefuroxime by broth microdilution assay
[20] = test system: Staphylococcus aureus; assay: Synergistic antibacterial activity against multidrug-resistant Staphylococcus aureus isolate 757 in presence of meropenem by broth microdilution assay
[21] = test system: Staphylococcus aureus; assay: Synergistic antibacterial activity against multidrug-resistant Staphylococcus aureus isolate 200 in presence of meropenem by broth microdilution assay; summary of the method: as §2
[22] = test system: Staphylococcus aureus; assay: Synergistic antibacterial activity against multidrug-resistant Staphylococcus aureus isolate 2901 assessed as fractional Inhibitory concentration index in presence of amoxicillin by broth microdilution assay
[23] = test system: Staphylococcus aureus; assay: Synergistic antibacterial activity against multidrug-resistant Staphylococcus aureus isolate 3411 assessed as fractional Inhibitory concentration index in presence of amoxicillin by broth microdilution assay
[24] = test system: Staphylococcus aureus; assay: Synergistic antibacterial activity against multidrug-resistant Staphylococcus aureus isolate 2224 assessed as fractional Inhibitory concentration index in presence of amoxicillin by broth microdilution assay
Summary of the method: (§4)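 CLSI broth microdilution run on clinical MRSA isolates with each β-lactam alone, the test agent alone, and the two combined; agents dissolved in DMSO. Growth inhibition was read by eye. FIC index = FIC(compound) + FIC(β-lactam), where each FIC is the MIC in combination divided by the MIC alone. An index ≤0.5 was taken as synergy.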

[25] = test system: Staphylococcus aureus; assay: Synergistic antibacterial activity against multidrug-resistant Staphylococcus aureus isolate 2901 assessed as fractional Inhibitory concentration index in presence of methicillin by broth microdilution assay
[26] = test system: Staphylococcus aureus; assay: Synergistic antibacterial activity against multidrug-resistant Staphylococcus aureus isolate 3332 assessed as fractional Inhibitory concentration index in presence of methicillin by broth microdilution assay
[27] = test system: Staphylococcus aureus; assay: Synergistic antibacterial activity against multidrug-resistant Staphylococcus aureus isolate 2895 assessed as fractional Inhibitory concentration index in presence of methicillin by broth microdilution assay
[28] = test system: Staphylococcus aureus; assay: Synergistic antibacterial activity against multidrug-resistant Staphylococcus aureus isolate 1717 assessed as fractional Inhibitory concentration index in presence of methicillin by broth microdilution assay; summary of the method: as §4
[29] = test system: Staphylococcus aureus; assay: Synergistic antibacterial activity against multidrug-resistant Staphylococcus aureus isolate 774 assessed as fractional Inhibitory concentration index in presence of cloxacillin by broth microdilution assay
[30] = test system: Staphylococcus aureus; assay: Synergistic antibacterial activity against multidrug-resistant Staphylococcus aureus isolate 200 assessed as fractional Inhibitory concentration index in presence of cloxacillin by broth microdilution assay; summary of the method: as §4
[31] = test system: Staphylococcus aureus; assay: Synergistic antibacterial activity against multidrug-resistant Staphylococcus aureus isolate 1344 assessed as fractional Inhibitory concentration index in presence of cefuroxime by broth microdilution assay; summary of the method: as §4
[32] = test system: Staphylococcus aureus; assay: Synergistic antibacterial activity against multidrug-resistant Staphylococcus aureus isolate 2901 assessed as fractional Inhibitory concentration index in presence of cefuroxime by broth microdilution assay
[33] = test system: Staphylococcus aureus; assay: Synergistic antibacterial activity against multidrug-resistant Staphylococcus aureus isolate 256 assessed as fractional Inhibitory concentration index in presence of cefuroxime by broth microdilution assay
[34] = test system: Staphylococcus aureus; assay: Synergistic antibacterial activity against multidrug-resistant Staphylococcus aureus isolate 1136 assessed as fractional Inhibitory concentration index in presence of cefuroxime by broth microdilution assay; summary of the method: as §4
[35] = test system: Staphylococcus aureus; assay: Synergistic antibacterial activity against multidrug-resistant Staphylococcus aureus isolate 200 assessed as fractional Inhibitory concentration index in presence of cefuroxime by broth microdilution assay; summary of the method: as §4
[36] = test system: Staphylococcus aureus; assay: Synergistic antibacterial activity against multidrug-resistant Staphylococcus aureus isolate 231 assessed as fractional Inhibitory concentration index in presence of meropenem by broth microdilution assay; summary of the method: as §4
[37] = test system: Staphylococcus aureus; assay: Synergistic antibacterial activity against multidrug-resistant Staphylococcus aureus isolate 3589 assessed as fractional Inhibitory concentration index in presence of meropenem by broth microdilution assay
[38] = test system: Staphylococcus aureus; assay: Synergistic antibacterial activity against multidrug-resistant Staphylococcus aureus isolate 1402 assessed as fractional Inhibitory concentration index in presence of meropenem by broth microdilution assay; summary of the method: as §4
[39] = test system: Staphylococcus aureus; assay: Synergistic antibacterial activity against multidrug-resistant Staphylococcus aureus isolate 3580 assessed as fractional Inhibitory concentration index in presence of meropenem by broth microdilution assay

**Q.** Which results are given for `CCCCCCCCCNc1ccc(F)c(C(N)=O)c1F`?
**A.** MIC [1]: 8 µg/mL (≈ 26.8 µM); MIC [2]: 16 µg/mL (≈ 53.6 µM); MIC [3]: 2 µg/mL (≈ 6.7 µM); MIC [4]: 128 µg/mL (≈ 429 µM); MIC [5]: 2 µg/mL (≈ 6.7 µM); MIC [6]: 4 µg/mL (≈ 13.4 µM); MIC [7]: 16 µg/mL; MIC [8]: 8 µg/mL; MIC [9]: 2 µg/mL; MIC [10]: 2 µg/mL; MIC [11]: 4 µg/mL; MIC [12]: 2 µg/mL; MIC [13]: 2 µg/mL; MIC [14]: 1 µg/mL; MIC [15]: 2 µg/mL; MIC [16]: 1 µg/mL; MIC [17]: 2 µg/mL; MIC [18]: 2 µg/mL; MIC [19]: 2 µg/mL; MIC [20]: 16 µg/mL; MIC [21]: 8 µg/mL; fractional inhibitory concentration index (FICI) [22]: 0.1; fractional inhibitory concentration index (FICI) [23]: 2; fractional inhibitory concentration index (FICI) [24]: 0.2; fractional inhibitory concentration index (FICI) [25]: 0; fractional inhibitory concentration index (FICI) [26]: 0.3; fractional inhibitory concentration index (FICI) [27]: 0.3; fractional inhibitory concentration index (FICI) [28]: 1.1; fractional inhibitory concentration index (FICI) [29]: 0.5; fractional inhibitory concentration index (FICI) [30]: 1; fractional inhibitory concentration index (FICI) [31]: 0.3; fractional inhibitory concentration index (FICI) [32]: 0.1; fractional inhibitory concentration index (FICI) [33]: 0; fractional inhibitory concentration index (FICI) [34]: 0.1; fractional inhibitory concentration index (FICI) [35]: 1; fractional inhibitory concentration index (FICI) [36]: 0.6; fractional inhibitory concentration index (FICI) [37]: 1.5; fractional inhibitory concentration index (FICI) [38]: 5; fractional inhibitory concentration index (FICI) [39]: 1.3
